Screening data (PubChem)
Most compounds without a hit are left out; they make up all but 6.4% or so of the library.
CHOP inhibitor = inhibitors of CHOP promoter induction, primary screen, cell-based, unfolded protein response, luciferase reporter. AID 2732, 2010. inhibition, % at 10 µM. actives 3.8% (n = 220,000). CHO-K1 CHOP-promoter luciferase, tunicamycin-induced, 15-18 h;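 active means compounds that reduced the stress-induced luciferase reporter signal by more than about 70% of percent inhibition, limit read from the data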;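 further: 0% = tunicamycin plus vehicle and 100% = wells without tunicamycin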
TbMetRS inhib = T. brucei MetRS inhibitors, primary screen, biochemical, luminescence | methionyl-tRNA synthetase (Trypanosoma brucei brucei) | purified T. brucei MetRS, ATP depletion, Kinase-Glo luminescence | inhibition, % at 11.9 µM | actives 0.4% (n = 360,000);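 active means inhibition above a per-plate cutoff of the control wells' mean inhibition plus 3 SD, cut at about 5.5% in these data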;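 further: 0% = DMSO wells median and 100% = median of wells with control inhibitor compound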
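Material: parasite MetRS enzyme / Replication: singlicate, one well per compound / Signal: luminescence of leftover ATP / Schedule: 2 h aminoacylation at 25 °C after 15 min preincubation / Medium: HEPES-MgCl2-KCl buffer plus DTT, spermine, BSA, pyrophosphatase / Doses: 11.9 µM single point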
EBV gp42 inh = Epstein-Barr virus gp42 inhibitors, primary screen, biochemical, uHTS, fluorescence polarization; Glycoprotein 42 (Epstein-Barr virus (strain AG876)), Q1HVG2; Fluorescence polarization binding assay, mP read-out; inhibition, % (tested at 21.74 µM); actives 0.42% (n = 220,000); AID 1085, 2008; in the data active means inhibition above about 50%
Target sequence (Q1HVG2 whole entry, looked up): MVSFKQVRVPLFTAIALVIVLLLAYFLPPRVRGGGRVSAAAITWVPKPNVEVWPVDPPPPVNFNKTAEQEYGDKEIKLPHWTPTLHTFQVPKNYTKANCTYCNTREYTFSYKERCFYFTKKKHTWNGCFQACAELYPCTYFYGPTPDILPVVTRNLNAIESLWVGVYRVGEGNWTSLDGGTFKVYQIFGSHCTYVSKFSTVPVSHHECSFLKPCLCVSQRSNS
WT yeast gro inh = growth inhibition of WT strain, primary screen, mitochondrial fusion inhibitor project, WT and mutant strains, chemical genetic | mitochondrial fusion phenotypic screen | inhibition, % at 10 µM | actives 2.1% (n = 190,000); in the data active means inhibition above about 58%; tested in S. cerevisiae
GRIN3A LBD mod = binders of NR3A ligand-binding domain, primary screen, biophysical, differential scanning fluorimetry, uHTS; NR3A LBD differential scanning fluorimetry, Tm shift; 0% = protein alone, 100% = glycine-bound protein; Glutamate receptor ionotropic, NMDA 3A (GRIN3A) ligand-binding domain; Tm shift relative to glycine control, % at 25 µM; actives 2.5% (n = 340,000);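 active means melting temperature shift of at least 10% of the positive control shift, at one fixed dose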
MPTP block = mitochondrial permeability transition pore inhibitors, primary screen, biochemical, isolated mouse mitochondria, absorbance | Ca2+ swelling absorbance, 30 min | inhibition, % at 10 µM | actives 1.4% (n = 360,000);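 active means inhibition of 50% or more, scaled per plate between neutral and stimulator controls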;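 further: 0% = DMSO wells given calcium and 100% = 1 mM EGTA wells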
An asterisk follows results filed as active; / = not tested or not shown; + = active, no number.

SMILES	CHOP inhibitor	TbMetRS inhib	EBV gp42 inh	WT yeast gro inh	GRIN3A LBD mod	MPTP block
COc1ccc(CNC(=O)CCc2nc3cc(S(=O)(=O)N(C)C)ccc3n2C)cc1OC	5	1	-8	3	-1	-2
O=C(CSc1nnc(-c2cccnc2)n1C1CCCCC1)NC1CCCCC1	8	-1	-11	-8	2	-2
Cc1cc(-n2c(C)cc(C(=O)CSc3nc(N)cc(=O)[nH]3)c2C)no1	12	0	-2	/	-1	23
CCOc1ccc(CCNC(=O)c2ccc(C)c(NC3=NC4CS(=O)(=O)CC4S3)c2)cc1 (stereo not drawn)	/	0	/	/	2	-1
O=C(NCc1ccc(F)cc1)C(=O)NCC1OCCN1C(=O)c1cccs1 (stereo not drawn)	11	0	-2	-9	-3	0
O=C(Oc1cccc2ccccc12)c1cc(Cl)nc2ccccc12	25	-2	-3	32	14*	-2
Cc1ccc(-n2c(-c3ccco3)n[nH]c2=S)cc1	3	0	-24	3	1	-1
O=C(Nc1ccc(Cl)cc1)c1nc[nH]c1C(=O)NCc1ccccc1	/	0	/	/	24*	3
O=c1c(O)c(-c2ccc(O)cc2O)oc2cc(O)cc(O)c12	31	/	39	7	/	/
Cc1ccc(NC(=S)NNc2ncc(C(F)(F)F)cc2Cl)c(C)c1	9	-1	-16	5	-2	13
COc1ccc(NS(=O)(=O)c2cccc(C(=O)N/N=C/c3c(F)c(F)c(F)c(F)c3F)c2)cc1	/	0	/	/	12*	13
CCOC(=O)C1=C(C)NC(SC)=NC1c1ccc(OC)cc1 (stereo not drawn)	-1	1	-26	1	-1	6
COc1ccc2oc(C(=O)OC(C)C(=O)NCc3ccccc3)c(C)c2c1 (stereo not drawn)	/	0	/	/	/	-2
CSc1nc(C(=O)N2CCc3c([nH]c4ccccc34)C2c2ccccn2)cs1 (stereo not drawn)	15	1	8	59*	-9	0
FC(F)(F)c1cccc(Nc2nc(N3CCOCC3)nc(N3CCOCC3)n2)c1	/	0	/	/	-8	0
CCN(CC)S(=O)(=O)c1ccc(C)c(NC(=O)COc2ccc(Cl)cc2Br)c1	74*	0	-38	-1	-3	3
Brc1ccc(/C=C/C=N/Nc2nc3ccccc3s2)cc1	-29	1	-13	-4	40*	5
COc1cc(/C=C2/SC(=Nc3ccc(O)cc3)NC2=O)ccc1O	35	0	-54	/	27*	3
O=C(CSc1nc2ccccc2s1)Nc1ccc(Cl)c(C(=O)O)c1	-3	0	-11	-1	1	-2
O=S(=O)(c1ccc(Cl)cc1)N1CCN(c2ccccn2)CC1	/	0	/	/	1	1
Cc1ccc(C2=Nc3ccccc3N=C(c3ccco3)C2)c(O)c1	72*	0	-30	15	2	-4
CC(Nc1ccc(Cl)cc1)c1cc(Cl)ccc1O (stereo not drawn)	5	0	4	74*	-5	5
O=C1CC(c2ccco2)CC2=C1C=Nc1ccccc1N2 (stereo not drawn)	-2	0	11	-7	-1	-1
O=C(CSc1nnc(NC(=O)C2CC2)s1)Nc1ccc(F)cc1	27	-1	-2	-2	14*	0
CN(C)c1ccc(/C=C(\C#N)C(=O)Nc2nc3c(s2)CCN(Cc2ccccc2)C3)cc1	55	0	106*	20	-3	2
COc1ccc(CNc2cccc(F)c2)cc1Br	86*	0	4	23	-9	2
COc1ccc(-n2cc(-c3ccccc3)c3c(N4CCOCC4)ncnc32)cc1	81*	0	-4	33	0	0
O=C1CCNc2ccc(-c3ccccc3)cc21	8	0	+	0	-4	1
C[C@@H]1CN([C@H](C)CO)C(=O)c2cc(NC(=O)Nc3ccc(C(F)(F)F)cc3)ccc2O[C@H]1CN(C)S(=O)(=O)c1cccs1	/	0	/	/	17*	1
